Reference: ChEMBL document CHEMBL4334444, “Studies of Jatrogossone A as a Reactive Oxygen Species Inducer in Cancer Cellular Models” (J Nat Prod, 2019)
Activity calls are given as the source filed them. The rule behind the calls is not given here.

How the values were obtained:
[1] = tested on: KOPN-8; assay: Upregulation of Trx level in human KOPN8 at 1 uM after 3 to 6 hrs by Western blot analysis; type: functional, cell-based
Procedure, shortened: (§1)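 Western blot of KOPN-8 or MCF-7 lysates, 30 μg protein per lane on 4–12% Bis-Tris SDS-PAGE and transferred to nitrocellulose. Blots were probed with an oxidative stress defense antibody cocktail (catalase, SOD1, Trx, smooth muscle actin) and tubulin, and detected with IR-dye secondaries on a LI-COR Odyssey.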

[2] = tested on: MDA-MB-231; assay: Antiproliferative activity against human MDA-MB-231 cells assessed as reduction in cell viability at 0.1 to 250 uM after 48 hrs by propidium iodide staining based fluorescence assay; type: functional
Procedure, shortened: (§2)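 MDA-MB-231 and SUM149 seeded at 6 × 10^4 to 2 × 10^5 cells/well, cultured 24 h, then exposed for 48 h. Cells fixed in cold methanol, stained with 0.4% propidium iodide, fluorescence imaged. Viability expressed as percent surviving cells relative to vehicle wells.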

[3] = tested on: HMEC; assay: Cytotoxicity against human HMEC cells assessed as cell detachment; type: cell-based
[4] = tested on: SEM cells; assay: Antiproliferative activity against human SEM cells assessed as reduction in cell viability at 0.1 to 250 uM by CellTiter-Glo assay; type: functional, cell-based
Procedure, shortened: (§3)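 CellTiter-Glo luminescent viability readout. Cells kept at 37 °C under 5% CO2. HMEC primary cells grown in basal medium with growth kit; leukemia lines and murine BCR-ABL (WT, Bax/Bak DKO) cultured per earlier description. Positive controls: staurosporine 25 μM, gambogic acid 10 μM, a toxic quinoline. At least two biological replicates in technical triplicate; luminescence normalized to untreated controls; EC50 computed.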

[5] = tested on: KOPN-8; assay: Upregulation of Trx expression in human KOPN8 at 1 uM after 24 hrs by Western blot analysis; type: functional, cell-based; procedure, shortened: as §1
[6] = tested on: KOPN-8; assay: Antiproliferative activity against human KOPN8 cells assessed as reduction in cell viability at 0.1 to 250 uM by CellTiter-Glo assay; type: functional, cell-based; procedure, shortened: as §3
[7] = tested on: MCF7; assay: Induction of mitochondrial membrane potential loss in human MCF7 cells at 30 uM after 24 to 48 hrs by TMRM staining based flow cytometric analysis; type: functional, cell-based
Procedure, shortened: (§4)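 TMRM flow cytometry. KOPN-8 (4 × 10^4 or 5 × 10^5 per well) or MCF-7 (2 × 10^4 or 2 × 10^5 per well) were seeded 24 h, then treated 24–48 h. FCCP 10 μM was added 10 min before staining as positive control. Cells were stained with TMRM 100 nM for 0.5 h, then PBS-washed, resuspended in PBS with 1% FBS and analysed by flow cytometry; DAPI flagged compromised cells.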

[8] = tested on: B-ALL; assay: Cytotoxicity against BCR-ABL p185-positive mouse B-ALL cells overexpressing human BFL-1 assessed as inhibition of cell viability after 24 hrs by AnnexinV-FITC/propidium iodide staining based flow cytometric analysis; type: functional
[9] = tested on: KOPN-8; assay: Induction of apoptosis in human KOPN8 cells assessed as increase in caspase 3/7 activity incubated for 24 hrs by caspase3/7 reagent based ApoTox-Glo triplex assay; type: functional, cell-based
Procedure, shortened: (§5)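 ApoTox-Glo Triplex assay in KOPN-8 or U2OS cells. Cells were incubated 12 h at 37 °C, then treated 24 h across 100–0.15 μM. Viability (GF-AFC, 400Ex/505Em) and cytotoxicity (bis-AAF-R110, 485Ex/520Em) were read after 30 min at 37 °C. Caspase-Glo 3/7 luminescence was then read after 0.5 h at room temperature. Values are mean ± SEM of three independent experiments.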

[10] = tested on: KOPN-8; assay: Antiproliferative activity against human KOPN8 cells assessed as reduction in cell viability at 1 to 10 uM by CellTiter-Glo assay; type: functional, cell-based; procedure, shortened: as §3
[11] = tested on: U2OS; assay: Decrease in cell viability in human U2OS cells incubated for 24 hrs by GF-AFC reagent based ApoTox-Glo triplex assay; type: functional
Procedure, shortened: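 ApoTox-Glo Triplex: cells held 12 h at 37 °C, then treated 24 h (100−0.15 μM). Viability/cytotoxicity reagent added, shaken, 30 min at 37 °C; viability read as GF-AFC fluorescence at 400Ex/505Em. Caspase-Glo 3/7 then added, 0.5 h at room temperature, luminescence read. Mean ± SEM of three independent experiments.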

[12] = tested on: KOPN-8; assay: Induction of mitochondrial membrane potential loss in human KOPN8 cells at 30 uM after 24 to 48 hrs by TMRM staining based flow cytometric analysis; type: functional, cell-based; procedure, shortened: as §4
[13] = tested on: MDA-MB-231; assay: Induction of ROS colocalization in mitochondria of human MDA-MB-231 cells at 30 uM incubated for 1 hr by CellROX green reagent/mitotracker deep red staining based confocal microscopic method; type: functional, cell-based
Procedure, shortened: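 MDA-MB-231 plated at 4 × 10^4/well in phenol-red-free medium, 12 h at 37 °C; for rescue, NAC 100 μM pretreatment 0.5 h. Compound 30 μM or DMSO for 1 h, then CellROX green 5 μM final, MitoTracker Deep Red 250 nM, Hoechst 33342 500 nM (0.5 h before imaging). Washed twice, live spinning-disk confocal at 63×; two independent experiments.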

[14] = tested on: SUM149PT; assay: Antiproliferative activity against human SUM149 cells assessed as reduction in cell viability at >10 uM after 48 hrs by propidium iodide staining based fluorescence assay; type: functional; procedure, shortened: as §2
[15] = tested on: U2OS; assay: Antiproliferative activity against human U2OS assessed as reduction in cell viability at >10 uM by CellTiter-Glo assay; type: functional, cell-based; procedure, shortened: as §3
[16] = tested on: KOPN-8; assay: Cytotoxicity against human KOPN8 cells assessed as cell viability at 0.95 to 125 uM after 72 hrs in presence of pan caspase inhibitor, Z-VAD-FMK by CellTiter-Glo assay; type: functional, cell-based
[17] = tested on: B-ALL; assay: Antiproliferative activity against mouse B-ALL cells expressing wild type BCR-ABL assessed as reduction in cell viability at 1 to 10 uM by CellTiter-Glo assay; type: functional, cell-based; procedure, shortened: as §3
[18] = Stability in DMSO assessed as micheal adduct formation by measuring intact compound incubated for 16 hrs in presence of glutathione by LC-MS analysis; type: physicochemical
[19] = tested on: B-ALL; assay: Cytotoxicity against BCR-ABL p185-positive mouse B-ALL cells transfected with empty vector assessed as inhibition of cell viability after 24 hrs by AnnexinV-FITC/propidium iodide staining based flow cytometric analysis; type: functional
[20] = tested on: KOPN-8; assay: Induction of apoptosis in human KOPN8 cells assessed as early apoptotic cells at 10 uM after 24 hrs by Annexin V-FITC and propidium iodide staining based flow cytometry; type: functional, cell-based
Procedure, shortened: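 KOPN-8 cells were plated at 1.00 × 10^6 per plate and held 12 h at 37 °C, then treated 24 h; positive control 2 μM staurosporine, vehicle DMSO. Cells were stained with Annexin V-FITC and PI and analysed by flow cytometry (FACSCalibur). Profiles are representative of three independent biological replicates.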

[21] = tested on: PBMC; assay: Cytotoxicity against human PBMC cells assessed as cell viability at >100 uM by CellTiter-Glo assay; type: cell-based; procedure, shortened: as §3
[22] = tested on: U2OS; assay: Induction of apoptosis in human U2OS cells assessed as increase in caspase 3/7 activity incubated for 24 hrs by caspase 3/7 reagent based ApoTox-Glo triplex assay; type: functional, cell-based; procedure, shortened: as §5

For `CC1=C2CC(C)(C)/C=C/C(=O)/C(C)=C\C3=C[C@H](C)C[C@]3(O2)C1=O` [JATROPHONE], the Activity [1] was “Active”, the inhibition [2] was “Active” and the Activity [3] was “Toxic”. The inhibition [4] was “Active”, the Activity [5] was “inactive” and the inhibition [6] was “Active”.

With `CC(=O)O[C@H]1/C2=C/[C@@H](C)C(=O)C[C@H]3[C@@H](/C=C(\C)C(=O)[C@H]2C[C@H]1C)C3(C)C` the Activity [7] was “inactive”, the IC50 [8] was 4.26 µM and the Activity [9] was “Dose-dependent effect”. For the same compound, the inhibition [10] was “Active”, the inhibition [11] was “Dose-dependent effect” and the Activity [12] was “Active”. For the same compound, the Activity [13] was “Active”, the inhibition [14] was “Active” and the inhibition [15] was “Active”. For the same compound, the Activity [16] was “inactive”, the inhibition [17] was “Active” and the Stability [18] was “Stable”. The IC50 [19] was 4.57 µM, the Activity [20] was “inactive” and the Activity [21] was “Non-Toxic”. For the same compound, the Activity [22] was “Dose-dependent effect”.
